Where “and” joins values, the source holds several entries; their conditions need not be identical. Identical values can stand only once.

Data on 22 compounds can be found in ChEMBL document CHEMBL1135421, “2-(Anilinomethyl)imidazolines as alpha1 adrenergic receptor agonists: the discovery of alpha1a subtype selective 2'-alkylsulfonyl-substituted analogues” (J Med Chem, 2002).

The target of assay [1] is T1, Alpha-2A adrenergic receptor (Homo sapiens, UniProt P08913).
T1 sequence (P08913 whole entry): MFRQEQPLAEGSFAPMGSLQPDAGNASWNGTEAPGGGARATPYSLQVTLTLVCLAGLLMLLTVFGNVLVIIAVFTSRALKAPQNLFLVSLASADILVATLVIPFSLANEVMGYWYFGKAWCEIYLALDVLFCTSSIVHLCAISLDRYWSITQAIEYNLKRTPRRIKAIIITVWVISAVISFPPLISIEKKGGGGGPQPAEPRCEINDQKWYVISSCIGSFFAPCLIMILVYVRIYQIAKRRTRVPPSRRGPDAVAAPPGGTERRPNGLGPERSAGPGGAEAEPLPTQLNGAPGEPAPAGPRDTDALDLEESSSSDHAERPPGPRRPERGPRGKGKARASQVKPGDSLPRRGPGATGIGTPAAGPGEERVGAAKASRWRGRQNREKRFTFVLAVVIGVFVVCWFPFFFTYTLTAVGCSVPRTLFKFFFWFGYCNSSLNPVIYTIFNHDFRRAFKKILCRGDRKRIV
Nature of the assay: Agonist potency at Alpha-2A adrenergic receptor expressed in CHO cells. The assay is classed as functional, cell-based.

The target of assay [2] is T2, Alpha-2C adrenergic receptor (Homo sapiens, UniProt P18825).
T2 sequence (P18825 whole entry): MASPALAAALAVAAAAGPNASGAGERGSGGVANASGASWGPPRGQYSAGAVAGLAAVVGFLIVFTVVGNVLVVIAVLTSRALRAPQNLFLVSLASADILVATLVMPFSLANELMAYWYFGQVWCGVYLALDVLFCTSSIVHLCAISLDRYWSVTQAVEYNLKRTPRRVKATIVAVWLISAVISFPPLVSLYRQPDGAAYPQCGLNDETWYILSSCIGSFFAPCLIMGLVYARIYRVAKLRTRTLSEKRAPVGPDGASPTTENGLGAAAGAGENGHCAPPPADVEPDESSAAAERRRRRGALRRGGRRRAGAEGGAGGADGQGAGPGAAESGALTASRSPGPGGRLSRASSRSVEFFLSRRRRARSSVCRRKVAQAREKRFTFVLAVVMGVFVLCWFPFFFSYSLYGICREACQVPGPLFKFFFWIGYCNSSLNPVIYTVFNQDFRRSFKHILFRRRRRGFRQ
Nature of the assay: Agonist potency at Alpha-2C adrenergic receptor expressed in CHO cells. In kind it is functional, cell-based.

In assay [3] the target is T1, Alpha-2A adrenergic receptor. Nature of the assay: Agonist potency at Alpha-2A stably expressed in CHO cells. The assay is classed as functional, cell-based.
Assay [4] deals with T3, Alpha-1D adrenergic receptor (Homo sapiens) (UniProt P25100).
T3 sequence (whole entry): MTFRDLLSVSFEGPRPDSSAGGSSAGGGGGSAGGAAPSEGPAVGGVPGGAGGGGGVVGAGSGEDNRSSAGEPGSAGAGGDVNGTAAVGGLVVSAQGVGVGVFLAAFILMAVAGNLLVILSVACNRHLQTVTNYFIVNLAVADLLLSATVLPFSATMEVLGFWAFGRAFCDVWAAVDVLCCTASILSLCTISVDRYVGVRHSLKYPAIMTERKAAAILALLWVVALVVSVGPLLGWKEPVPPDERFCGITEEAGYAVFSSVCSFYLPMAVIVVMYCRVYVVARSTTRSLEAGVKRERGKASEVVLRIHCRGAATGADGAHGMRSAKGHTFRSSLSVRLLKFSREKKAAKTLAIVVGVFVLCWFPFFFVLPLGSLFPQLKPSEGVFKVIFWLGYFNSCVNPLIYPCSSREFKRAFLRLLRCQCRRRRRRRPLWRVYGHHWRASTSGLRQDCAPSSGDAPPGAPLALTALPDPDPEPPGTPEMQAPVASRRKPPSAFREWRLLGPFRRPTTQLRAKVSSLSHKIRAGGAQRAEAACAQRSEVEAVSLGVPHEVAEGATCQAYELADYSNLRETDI
Nature of the assay: Efficacy as percent maximal effect observed for nonselective agonist phenylephrine in rat-1 fibroblasts expressing human Alpha-1D adrenergic receptor. The assay is classed as functional. The gist of the method: (§1)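 Rat-1 fibroblasts expressing human α1a/α1b/α1d, grown in DMEM with 10% heat-inactivated FBS and 0.6 mg/mL G418, plated 6000 cells/well and cultured 48 h at 37 °C. Loaded 2 h at 37 °C with Calcium Green (4 μM), 0.2% pluronic acid and 2.5 mM probenecid in HEPES buffer pH 7.4. FLIPR read at room temperature: 10 s baseline, then 50 s after compound. 11-point curves as % of 40 μM phenylephrine response, top concentration typically 5 μM.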

Assay [5] concerns the target T4, Alpha-1B adrenergic receptor (Homo sapiens) (UniProt P35368).
T4 sequence (whole entry): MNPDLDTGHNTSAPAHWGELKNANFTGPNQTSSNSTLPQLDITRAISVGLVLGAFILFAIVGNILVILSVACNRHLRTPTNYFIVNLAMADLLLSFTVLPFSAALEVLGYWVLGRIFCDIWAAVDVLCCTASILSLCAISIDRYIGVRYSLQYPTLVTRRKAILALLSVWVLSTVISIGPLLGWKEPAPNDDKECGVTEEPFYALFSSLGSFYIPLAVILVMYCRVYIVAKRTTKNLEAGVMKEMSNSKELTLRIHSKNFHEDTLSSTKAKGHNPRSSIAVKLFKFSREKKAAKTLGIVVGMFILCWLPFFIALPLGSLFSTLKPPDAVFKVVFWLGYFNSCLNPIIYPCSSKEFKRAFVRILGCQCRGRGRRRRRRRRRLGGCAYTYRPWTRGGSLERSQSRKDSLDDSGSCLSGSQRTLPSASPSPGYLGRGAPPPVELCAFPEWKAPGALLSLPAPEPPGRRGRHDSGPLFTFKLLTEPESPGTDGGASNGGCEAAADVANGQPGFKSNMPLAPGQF
The assay is described as follows: Efficacy as % of the maximal effect observed for nonselective agonist phenylephrine in rat-1 fibroblasts expressing human Alpha-1B adrenergic receptor. In kind it is functional. The gist of the method:
as §1

In the case of `C[S+]([O-])c1ccccc1NCC1=NCCN1` (centres undefined), the half-maximal effective concentration (EC50) in assay [1] and in assay [2] was over 10000 nM each time.
`CS(=O)(=O)c1cc(Cl)ccc1NCC1=NCCN1` gave a 50% effective concentration (EC50) in assay [3] of over 10000 nM.
Consider `CS(=O)(=O)c1ccc(C(F)(F)F)cc1NCC1=NCCN1`, for which the 50% effective concentration (EC50) in assay [3] is over 10000 nM.
For the compound `CSc1c(F)cccc1NCC1=NCCN1`, the results for the Max in assay [4] and in assay [5] were 59% and 48%, respectively. Also, the results for the half-maximal effective concentration (EC50) in assay [1] and in assay [2] were 100 nM and 15.8 nM, respectively.
Regarding `CS(=O)(=O)c1cc(F)ccc1NCC1=NCCN1`, the concentration giving a half-maximal response (EC50) in assay [1] and in assay [2] was over 10000 nM in each case.
On to `CS(=O)(=O)c1ccc(F)cc1NCC1=NCCN1`, for which the EC50 in assay [3] is over 10000 nM.
For `CC(C)S(=O)(=O)c1ccccc1NCC1=NCCN1`, the EC50 in assay [1] and in assay [2] was over 10000 nM each time.
`CS(=O)(=O)c1cccc(F)c1NCC1=NCCN1`: in assay [3], the concentration giving a half-maximal response (EC50) is over 10000 nM.
As to `CSc1ccc(Cl)cc1NCC1=NCCN1`, the Max in assay [4] amounted to 106%; in assay [5], 103%. In addition, the EC50 in assay [3] is 6.31 nM.
For `CSc1cc(F)ccc1NCC1=NCCN1`, in that order: 75%, 78% and 316 nM.
For `CSc1ccc(C(F)(F)F)cc1NCC1=NCCN1`, in that order: 58%, 114% and over 10000 nM.
As to `CSc1ccc(F)cc1NCC1=NCCN1`, the values for the Max in assay [4] and in assay [5] were 107% and 92%, respectively. This compound also had an EC50 in assay [3] of 25.1 nM.
As for `CS(=O)(=O)c1c(F)cccc1NCC1=NCCN1`, the figures for the EC50 in assay [1] and in assay [2] were over 10000 nM and 501 nM, respectively.
`CSc1ccccc1NCC1=NCCN1` had a Max in assay [4] of 55%. Further, the EC50 in assay [2] was 5.62 nM.
On to `Cc1ccc(S(C)(=O)=O)c(NCC2=NCCN2)c1`, for which the Max in assay [5] came out at 91%. The compound also had an EC50 in assay [3] of over 10000 nM.
Take `COc1ccc(SC)c(NCC2=NCCN2)c1`: the Max was 91% in assay [4] and 92% in assay [5]. Further, in assay [3], the EC50 was 447 nM and 200 nM.
Take `CC(C)Sc1ccccc1NCC1=NCCN1`: the Max in assay [5] is 29%. The EC50 in assay [1] is 417 nM; in assay [2], 28.2 nM.
Take `CS(=O)(=O)c1ccccc1NCC1=NCCN1`: in assay [3], the EC50 was over 10000 nM.
As for `CSc1ccc(C)cc1NCC1=NCCN1`, the Max in assay [4] was 107%; in assay [5], 96%. In assay [3], this compound showed an EC50 of 25.1 nM.
As for `CS(=O)(=O)c1ccc(Cl)cc1NCC1=NCCN1`, the Max in assay [5] worked out at 103%. This compound also gave a concentration giving a half-maximal response (EC50) in assay [3] of over 10000 nM.
For the compound `CCS(=O)(=O)c1ccccc1NCC1=NCCN1`, the EC50 in assay [1] is over 10000 nM; in assay [2] it was 5010 nM.
As for `CCSc1ccccc1NCC1=NCCN1`, the Max was determined as 34% in assay [4] and 82% in assay [5]. The same compound had a concentration giving a half-maximal response (EC50) in assay [1] of 251 nM.

What is called EC50 is the concentration needed to bring the measured effect to its halfway point. Read a low EC50 as greater potency.
